# Columns and labels:
# Assay type in all cases: ADME, organism-based
# Set-up in all cases: dose 16 mg/kg, route intravenous
# Conditions in all cases: in vivo; call rule not given here
# [1] = Drug uptake in Wistar rat kidney proximal tubule S1 obtained after tissue digestion with 0.04% protease digestion for 2 hrs mins at 4 or 16 mg/kg, iv after 12 hrs post dose by light-microscopic immunocytochemistry
# In short: (§1)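 Male Wistar rats (200–250 g) received a single tail-vein gentamicin dose (3 per time group), with saline-injected rats as controls. Under pentobarbital, rats were perfused with PBS, then 2% glutaraldehyde in 10 mM phosphate (pH 7.2), and kidneys postfixed overnight at 4°C. Paraffin sections (5 μm) were treated with 6% H₂O₂, 1.0% NaBH₄ and 1 N HCl, then protease at 30°C. Staining used rabbit anti-GM serum 1:5,000 (overnight, 4°C), then HRP anti-rabbit IgG with DAB.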
# [2] = Drug uptake in Wistar rat Kidney glomeruli cells obtained after tissue digestion with 0.04% protease digestion for 15 mins to 2 hrs mins at 4 or 16 mg/kg, iv after 12 hrs post dose by light-microscopic immunocytochemistry; in short: as §1
# [3] = Drug uptake in Wistar rat Kidney endothelium cells obtained after tissue digestion with 0.04% protease digestion for 15 mins to 2 hrs mins at 4 or 16 mg/kg, iv after 12 hrs post dose by light-microscopic immunocytochemistry; in short: as §1
# [4] = Drug uptake in Wistar rat kidney proximal tubule […] cells obtained after tissue digestion with 0.04% protease digestion for 15 mins at 4 or 16 mg/kg, iv after 12 hrs post dose by light-microscopic immunocytochemistry; in short: as §1
# [5] = Drug uptake in Wistar rat kidney collecting duct cells obtained after tissue digestion with 0.04% protease digestion for 2 hrs at 4 or 16 mg/kg, iv after 12 hrs post dose by light-microscopic immunocytochemistry; in short: as §1
# [6] = Drug uptake in Wistar rat Kidney endothelium cells obtained after tissue digestion with 0.04% protease digestion for 15 mins to 60 mins at 4 or 16 mg/kg, iv after 1 hrs post dose by light-microscopic immunocytochemistry; in short: as §1
# [7] = Drug uptake in cytoplasm of Wistar rat kidney distal tubule cells obtained after tissue digestion with 0.04% protease digestion for 15 mins at 4 or 16 mg/kg, iv after 12 hrs post dose by light-microscopic immunocytochemistry; in short: as §1
# [8] = Drug uptake in nuclei of Wistar rat kidney distal tubule cells obtained after tissue digestion with 0.04% protease digestion for 15 mins at 4 or 16 mg/kg, iv after 12 hrs post dose by light-microscopic immunocytochemistry; in short: as §1
# [9] = Drug uptake in Wistar rat Kidney endothelium cells obtained after tissue digestion with 0.04% protease digestion for 2 hrs mins at 4 or 16 mg/kg, iv after 1 hrs post dose by light-microscopic immunocytochemistry; in short: as §1
# [10] = Drug uptake in Wistar rat kidney proximal tubule S2 obtained after tissue digestion with 0.04% protease digestion for 2 hrs mins at 4 or 16 mg/kg, iv after 12 hrs post dose by light-microscopic immunocytochemistry; in short: as §1
# [11] = Drug uptake in Wistar rat Kidney Henle's loop cells obtained after tissue digestion with 0.04% protease digestion for 15 mins to 2 hrs mins at 4 or 16 mg/kg, iv after 12 hrs post dose by light-microscopic immunocytochemistry; in short: as §1
# [12] = Drug uptake in cytoplasm of Wistar rat kidney distal tubule cells obtained after tissue digestion with 0.04% protease digestion for 2 hrs at 4 or 16 mg/kg, iv after 12 hrs post dose by light-microscopic immunocytochemistry; in short: as §1
# [13] = Drug uptake in Wistar rat kidney collecting duct cells obtained after tissue digestion with 0.04% protease digestion for 30 mins at 4 or 16 mg/kg, iv after 12 hrs post dose by light-microscopic immunocytochemistry; in short: as §1
# [14] = Drug uptake in Wistar rat kidney collecting duct cells obtained after tissue digestion with 0.04% protease digestion for 15 mins at 4 or 16 mg/kg, iv after 12 hrs post dose by light-microscopic immunocytochemistry; in short: as §1
sequence,measurement,setting,value
GENTAMICIN,Drug uptake,[1],Active
same,Drug uptake,[2],Not Active
same,Drug uptake,[3],Not Active
same,Drug uptake,[4],Not Active
same,Drug uptake,[5],Not Active
same,Drug uptake,[6],Active
same,Drug uptake,[7],Active
same,Drug uptake,[8],Active
same,Drug uptake,[9],Not Active
same,Drug uptake,[10],Active
same,Drug uptake,[11],Not Active
same,Drug uptake,[12],Not Active
same,Drug uptake,[13],Active
same,Drug uptake,[14],Active

# Source: ChEMBL document CHEMBL1671656, “Light-microscopic immunocytochemistry for gentamicin and its use for studying uptake of the drug in kidney” (Antimicrob Agents Chemother, 2009)
